High-throughput results: PubChem, Sanford-Burnham Center for Chemical Genomics
bIAP act: bovine intestinal alkaline phosphatase activators, primary screen, biochemical, bovine IAP, CDP-star luminescence; purified bovine IAP, 30 min; stronger effect = higher value; fold of DMSO-control signal, blank-subtracted; activation factor at 20 µM; 200,000 tested, 0.17% active;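 active = activation factor of 2 or more at 20 µM, a signal rise over negative controls twice the positive control's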
hIAP inh: human IAP inhibitors, primary screen, biochemical, luminescence, uHTS; Intestinal-type alkaline phosphatase (Homo sapiens), P09923; purified IAP, CDP-Star luminescence, 30 min; inhibition, % at 10 µM; 330,000 tested, 0.12% active; AID 2544, 2010;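 active = inhibition reaching a set limit with compound at 10 µM in the primary screen, cut at about 35% in these data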;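 note: plate controls were DMSO wells with enzyme for no effect and no-enzyme buffer wells for full effect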
Target sequence (P09923 whole entry, looked up): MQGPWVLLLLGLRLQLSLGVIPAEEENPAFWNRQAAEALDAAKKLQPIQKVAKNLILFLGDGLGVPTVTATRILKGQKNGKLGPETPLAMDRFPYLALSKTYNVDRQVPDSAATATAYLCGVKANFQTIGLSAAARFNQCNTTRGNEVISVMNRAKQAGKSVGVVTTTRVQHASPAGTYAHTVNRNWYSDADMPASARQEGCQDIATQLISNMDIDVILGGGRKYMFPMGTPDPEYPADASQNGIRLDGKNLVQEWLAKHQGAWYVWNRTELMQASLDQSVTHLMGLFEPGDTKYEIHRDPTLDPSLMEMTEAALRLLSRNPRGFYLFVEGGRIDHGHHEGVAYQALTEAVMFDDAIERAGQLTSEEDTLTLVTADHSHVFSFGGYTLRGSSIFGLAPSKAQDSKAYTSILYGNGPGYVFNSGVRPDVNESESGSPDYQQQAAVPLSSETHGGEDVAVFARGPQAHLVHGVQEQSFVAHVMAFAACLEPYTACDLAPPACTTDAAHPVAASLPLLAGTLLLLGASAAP
mIAP inh: inhibitors of mouse IAP, primary screen, biochemical, luminescence, uHTS | intestinal alkaline phosphatase [Mus musculus] | purified mouse IAP, CDP-Star luminescence, 30 min | inhibition, % at 10 µM | 330,000 tested, 0.2% active | AID 2806, 2010;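 active = inhibition of at least 40% at 10 µM in the primary screen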;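 note: plate controls were DMSO with enzyme for no effect and no enzyme wells for full effect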
hIAP act: human IAP activators, primary screen, biochemical, luminescence, uHTS. 330,000 tested, 0.16% active. purified human IAP, CDP-Star luminescence, 30 min; stronger effect = higher value; 1 = vehicle-only enzyme, 0 = enzyme-free background. AID 2524, 2010. Intestinal-type alkaline phosphatase (Homo sapiens), P09923. activation factor at 10 µM;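 active = activation factor of the enzyme at least 2-fold when tested at 20 µM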
mIAP activ: activators of mouse IAP, primary screen, biochemical, luminescence, uHTS; intestinal alkaline phosphatase [Mus musculus]; activation factor at 10 µM; AID 2805, 2010; 330,000 tested, 0.24% active; muIAP, CDP-Star luminescence, 30 min; stronger effect = higher value; 1 = vehicle-only enzyme signal, 0 = enzyme-free wells;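 active = activation factor of at least 2 at 20 µM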
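System: Mouse IAP enzyme | Also added: CDP-Star substrate | Dosing: Compounds dispensed in DMSO | Schedule: 30 min enzyme-substrate-compound incubation at room temperature | Technique: Chemiluminescence readout | Control set: DMSO-only wells and no-enzyme negative control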
bIAP inhibitor: bovine intestinal alkaline phosphatase inhibitors, primary screen, selectivity assay for TNAP inhibitor project, biochemical, bovine IAP, CDP-star luminescence; 190,000 tested, under 10 active; purified bovine IAP, 30 min; alkaline phosphatase, intestinal [Bos taurus]; AID 1019, 2008; inhibition, % at 20 µM;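 active = over 50% inhibition of intestinal alkaline phosphatase at 20 µM in the single-dose screen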
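test system = bovine IAP enzyme | medium = DEA buffer 100 mM, pH 9.8, with MgCl2 1.0 mM, ZnCl2 0.02 mM | detection = luminescence | dosing = single compound dose of 20 µM, 2% DMSO final | incubation = 30 min reaction at room temperature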
hIAP act conf: human IAP activators, confirmation, biochemical, luminescence, single concentration, uHTS hits; shares compounds with hIAP act; purified IAP, CDP-Star luminescence, 30 min; stronger effect = lower value; activation (%Activity, negative = activation), % at 8.3 µM; 880 tested, 10% active; AID 434926, 2010;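 active = at least twofold enzyme activation in any of six single-dose repeats, which the averaged readout prints as negative percent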
Active calls of the source: *; nt = no result shown. Compounds with a hit are over-represented: about 0.79% of the library has one in this group of screens.

SMILES	bIAP act	hIAP inh	mIAP inh	hIAP act	mIAP activ	bIAP inhibitor	hIAP act conf
COc1ccc(C(C(=O)NC2CCCC2)N(C(=O)c2snc(-c3ccc(F)cc3)c2N)c2ccc(F)cc2)cc1 (stereo unspecified)	0.9	-6	8	1.1	0.92	5	nt
O=C1N=C(N2CCOCC2)S/C1=C/c1cc2c(cc1[N+](=O)[O-])OCO2	nt	4	5	0.96	0.95	nt	nt
O=C(NC(=S)N1CCCCC1)C12CC3CC(CC(C3)C1)C2	0.7	-14	2	1.1	0.98	26	nt
OC(c1nc2ccccc2[nH]1)C(O)c1nc2ccccc2[nH]1 (stereo unspecified)	nt	-146	0	2.5*	1	nt	-4
O=C(Nc1ccc(NC(=O)C2CC2)cc1)c1cccs1	nt	-19	-7	1.2	1.1	nt	nt
Cc1nc(Nc2nc3c(c(=O)[nH]2)CCC3)nc2ccccc12	nt	-177	12	2.8*	0.88	nt	-78*
COc1ccccc1C(=O)NNC(=O)C1CC=CCC1 (stereo unspecified)	nt	-7	1	1.1	0.99	nt	nt
O=C(Nc1ccccc1)c1ccc(S(=O)(=O)Nc2cccc(O)c2)cc1	nt	40*	1	0.6	0.99	nt	-44
COc1cc(OC)cc(-c2nnc(Nc3nc4c(F)cccc4s3)o2)c1	0.9	-103	19	2*	0.81	6	-1
COc1ccc(N=Nc2ccc(O)c3ncccc23)cc1	nt	-14	-9	1.1	1.1	nt	nt
O=C(c1cccc(N2C(=O)C3C4C=CC(C4)C3C2=O)c1)N1CCN(c2ccccc2F)CC1 (stereo unspecified)	nt	-26	-8	1.3	1.1	nt	nt
Cc1ccc(C)c(CN2CCC(CNC(=O)CCc3nnc4ccc(N5CCCCC5)nn34)CC2)c1	nt	5	0	0.95	1	nt	nt
COc1ccc(OC)c(CCNC(=O)CCCC(=O)n2ncc3cc(C)ccc32)c1	nt	-6	-2	1.1	1	nt	nt
CCN=C1SC(C(=O)Nc2cccc(C)c2)CC(=O)N1CC (stereo unspecified)	0.9	-6	0	1.1	1	9	nt
O=C(/C=C/c1cc(Br)ccc1O)c1ccco1	nt	9	3	0.91	0.97	nt	nt
O=C(N/N=C/c1ccncc1)c1nc2ccccc2c(=O)[nH]1	nt	-170	-19	2.7*	1.2	nt	7
COC(=O)c1ccc(CNC(=O)CCNC(=O)c2ccco2)cc1	nt	-4	6	1	0.94	nt	nt
O=C(NNC(=O)c1nn(-c2ccc(F)cc2)ccc1=O)Nc1cccc(Cl)c1	nt	40*	16	0.6	0.84	nt	-28
N#C/C(=C\c1ccc(-c2cccc([N+](=O)[O-])c2)o1)C(=O)Nc1nc(-c2cccs2)cs1	nt	47*	28	0.53	0.72	nt	-64
CCOC(=O)Cc1csc(NC(=O)CN2C(=O)c3ccccc3S2(=O)=O)n1	1.4	-107	8	2.1*	0.92	-35	7
CCc1noc(C)c1C(=O)N(Cc1ccccc1)c1c(N)n(CCOC)c(=O)[nH]c1=O	nt	0	-2	1	1	nt	nt
CC(=O)CCc1ccc(Oc2nc(-c3cccnc3)nc3ccccc23)cc1	1.1	36*	14	0.64	0.86	-13	42
CCCNS(=O)(=O)c1ccc(CCC(=O)NCc2ccco2)cc1	0.9	-141	1	2.4*	0.99	7	11
Cn1c(C(=O)N2CCCC(Nc3ccc(F)cc3)C2)cc2ccccc21 (stereo unspecified)	nt	7	-8	0.93	1.1	nt	nt
COc1cc(/C=C2/C(=O)NN(c3cccc(Cl)c3)C2=O)cc(OC)c1O	nt	50*	23	0.5	0.77	nt	9
SMILES	bIAP act	hIAP inh	mIAP inh	hIAP act	mIAP activ	bIAP inhibitor	hIAP act conf
CCN(CC)C(=O)COc1ccc(S(=O)(=O)N2CCOCC2)cc1	0.9	-145	-7	2.4*	1.1	8	-26
CCOC(=O)c1sc(NC(=O)CSc2n[nH]c(-c3ccc(Cl)cc3Cl)n2)c(C#N)c1C	0.9	69*	32	0.31	0.68	13	-1
CN(C)c1ccc(-c2nc3ccccc3n2C)cc1	0.9	14	4	0.86	0.96	7	nt
CCCCCCCCn1ccc(=N)cc1	nt	2	-5	0.97	1	nt	nt
Cc1cc(-n2c(SCC(=O)Nc3ccc(F)c(F)c3)nc3n[nH]c(C)c3c2=N)ccc1Cl	nt	-107	-14	2.1*	1.1	nt	-40
Cc1cc(-c2csc(NC(=O)c3ccc(=O)[nH]c3)n2)c(C)n1Cc1ccccc1	1.1	3	38	0.97	0.62	-8	nt
Cc1ccc(C(=O)NCC(=O)OCCOc2ccccc2Cl)cc1	nt	-2	2	1	0.98	nt	nt
Cc1ccc2c(c1)C1C=CCC1C(C(=O)O)N2 (stereo unspecified)	0.9	nt	nt	nt	nt	7	nt
C[C@@H](NC(=O)c1nc[nH]c1C(=O)N[C@H](C)c1ccccc1)c1ccccc1	nt	-20	2	1.2	0.98	nt	nt
CC(=O)Nc1nc(-c2ccc(Br)s2)cs1	0.6	-120	8	2.2*	0.92	38	6
Oc1ccc(-c2cn3ccccc3n2)cc1O	nt	49*	3	0.51	0.97	nt	12
COc1cc(/C=C/C(=O)OCC(=O)NC(=O)NC2CCCCC2)ccc1OC(F)F	nt	35*	5	0.65	0.95	nt	79
CC(=O)Nc1ccc(S(=O)(=O)N(C)CC(=O)NNC(=O)Cc2nc3ccccc3n2C)cc1	nt	-130	-6	2.3*	1.1	nt	-50
CC(C)NC(=O)Nc1ccc2c(c1)C(=O)N([C@H](C)CO)C[C@H](C)[C@@H](CN(C)S(=O)(=O)c1cccs1)O2	nt	2	-42	0.98	1.4	nt	nt
Cc1ccc(S(=O)(=O)N2CCC(C(=O)Nc3ccc(S(=O)(=O)N4CCCC4)cc3)CC2)cc1	nt	-5	-67	1.1	1.7	nt	nt
COc1ccc(C(=O)Nc2ccccc2C(=O)NCCN2CCOCC2)cc1OC	nt	-29	3	1.3	0.97	nt	nt
COc1cccc(CNC(=O)N2CCN(c3ccccc3)CC2)c1	nt	15	0	0.85	1	nt	nt
CN(Cc1ccccc1)C(=O)Nc1ccc(Cl)cc1	nt	-102	-4	2*	1	nt	-59*
O=C(CSc1ncn[nH]1)NNC(=O)c1ccccc1	nt	-123	8	2.2*	0.92	nt	-23
c1ccc(-n2ncc3c2ncn2cnnc32)cc1	0.4	82*	-4	0.17	1	nt	-18
